pEC50: −log10 of the molar value.
Key:
Jurkat = assay: Effective concentration required for inhibition of necroptosis in FADD deficient Jurkat T cells treated with TNF-alpha; assay type: functional, cell-based; settings: Homo sapiens
Method in brief: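 FADD-deficient human Jurkat T cells given human TNFα 10 ng/mL plus rising concentrations of inhibitor for 24 h. Viability read by luminescent ATP-based assay and corrected for nonspecific toxicity. EC50 from nonlinear regression of sigmoid variable-slope dose–response curves, log inhibitor concentration versus viability.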

[1] = Area under curve concentration in male mouse after 8 hours of intravenous administration; assay type: ADME; set-up: time < 8 hr, route intravenous; settings: in vivo
Method in brief: (§1)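 CD-1 mice of each sex given a single intravenous dose of 1 mg/kg. Vehicle was 10% propylene glycol in normal saline, dosing solution 0.16 mg/mL. Plasma pharmacokinetics followed over 8 h to give AUC, Cmax, half-life, Vss and clearance.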

[2] = Area under curve concentration in female mouse after 8 hours of intravenous administration; assay type: ADME; set-up: time < 8 hr, route intravenous; settings: in vivo; method in brief: as §1
[3] = Maximum concentration in male mouse upon intravenous administration; assay type: ADME, organism-based; set-up: route intravenous; settings: in vivo; method in brief: as §1
[4] = Maximum concentration in female mouse upon intravenous administration; assay type: ADME, organism-based; set-up: route intravenous; settings: in vivo; method in brief: as §1
[5] = Brain concentration in male mouse after 30 min intravenous administration; assay type: ADME
Method in brief: (§2)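 Male CD-1 mice dosed intravenously at 1 mg/kg in 10% propylene glycol/normal saline (0.16 mg/mL). Brain and plasma concentrations measured at set post-injection times, and brain-to-plasma ratio calculated.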

[6] = Plasma concentration in male mouse after 30 min intravenous administration; assay type: ADME; method in brief: as §2
[7] = Plasma concentration in male mouse after 180 min intravenous administration; assay type: ADME; method in brief: as §2
[8] = Ratio between concentration in brain to that of plasma was determined n male mouse after 30 min intravenous administration; assay type: ADME; method in brief: as §2
[9] = Clearance value in male mouse upon intravenous administration; assay type: ADME, organism-based; settings: in vivo, read-out: CLs; method in brief: as §1
[10] = Clearance value in female mouse upon intravenous administration; assay type: ADME, organism-based; settings: in vivo, read-out: CLs; method in brief: as §1
[11] = Volume of distribution at steady state was determined in male mouse upon intravenous administration; assay type: ADME, organism-based; settings: in vivo; method in brief: as §1

Row | SMILES | pEC50 (Jurkat) | further results
1 | CN1C(=O)C(Cc2c[nH]c3c(Cl)cccc23)N(C)C1=O (stereo unspecified) | < 5.00 | –
2 | COc1cccc2c(CC3NC(=S)N(C)C3=O)c[nH]c12 (stereo unspecified) | 6.20 | –
3 | CN1C(=O)NC(Cc2c[nH]c3cc(Cl)ccc23)C1=O (stereo unspecified) | 5.24 | –
4 | CN1C(=O)NC(Cc2c[nH]c3c(OCc4ccccc4)cccc23)C1=O (stereo unspecified) | < 5.00 | –
5 | CN1C(=O)NC(Cc2c[nH]c3cccc(Cl)c23)C1=O (stereo unspecified) | 5.04 | –
6 | CN1C(=O)C(Cc2c[nH]c3c(Br)cccc23)NC1=S (stereo unspecified) | 6.80 | –
7 | COc1cccc2c(CC3NC(=O)N(C)C3=O)c[nH]c12 (stereo unspecified) | 6.15 | –
8 | CN1C(=O)OC(Cc2c[nH]c3c(Cl)cccc23)C1=O (stereo unspecified) | 6.42 | –
9 | CN1C(=O)NC(Cc2c[nH]c3c(Cl)cccc23)C1=O (stereo unspecified) | 6.68 | AUC at 8 h [1]: 274 ng·h/mL; AUC at 8 h [2]: 165 ng·h/mL; Cmax [3]: 873 ng/mL; Cmax [4]: 573 ng/mL; concentration at 0.5 h [5]: 740 nM; concentration at 0.5 h [6]: 310 nM; concentration at 3 h [7]: 3 nM; Kp at 0.5 h [8]: 2.4; clearance [9]: 61 mL/min/kg; clearance [10]: 100 mL/min/kg; Vss [11]: 2.5 L/kg; Vd ([11]; male, read-out: Vss): 2.5 L/kg
10 | CCCCN1C(=O)NC(Cc2c[nH]c3c(Cl)cccc23)C1=O (stereo unspecified) | 6.07 | –
11 | CCCCOc1cccc2c(CC3NC(=O)N(C)C3=O)c[nH]c12 (stereo unspecified) | 6.57 | –
12 | CN1C(=O)NC(Cc2c[nH]c3c(F)cccc23)C1=O (stereo unspecified) | 6.23 | –
13 | CN1C(=O)C(Cc2csc3ccccc23)NC1=S (stereo unspecified) | 5.32 | –
14 | Cc1cccc2c(CC3NC(=O)N(C)C3=O)c[nH]c12 (stereo unspecified) | 6.48 | –
15 | CN1C(=O)C(Cc2c[nH]c3c(F)cccc23)NC1=S (stereo unspecified) | 6.59 | –
16 | CN1C(=O)N[C@H](Cc2c[nH]c3c(Cl)cccc23)C1=O | 7.30 | –
17 | CN1C(=O)C(Cc2c[nH]c3ccccc23)NC1=S (stereo unspecified) [NECROSTATIN] | 6.31 | –

Row | SMILES | pEC50 (Jurkat) | further results
18 | CN1C(=O)C(Cc2cn(C)c3ccccc23)NC1=S (stereo unspecified) | < 5.00 | –
19 | COc1ccc2[nH]cc(CC3NC(=O)N(C)C3=O)c2c1 (stereo unspecified) | < 5.00 | –
20 | CN1C(=O)NC(Cc2c[nH]c3ccccc23)C1=O (stereo unspecified) | 5.89 | –
21 | CN1C(=O)NC(Cc2cn(C)c3c(Cl)cccc23)C1=O (stereo unspecified) | 5.42 | –
22 | CN1C(=O)NC(Cc2c[nH]c3c(Cl)cc(Cl)cc23)C1=O (stereo unspecified) | < 5.00 | –
23 | CN1C(=O)NC(Cc2csc3ccccc23)C1=O (stereo unspecified) | 5.25 | –
24 | O=C1NC(Cc2c[nH]c3c(Cl)cccc23)CO1 (stereo unspecified) | < 5.00 | –
25 | CN1C(=O)C(Cc2cn(C)c3c(Cl)cccc23)NC1=S (stereo unspecified) | < 5.00 | –
26 | Cc1[nH]c2ccccc2c1CC1NC(=O)N(C)C1=O (stereo unspecified) | < 5.00 | –
27 | CN1C(=O)C(Cc2c[nH]c3c(Cl)cccc23)NC1=S (stereo unspecified) | 6.74 | –
28 | CCN1C(=O)N[C@@H](Cc2c[nH]c3c(Cl)cccc23)C1=O | 6.74 | –
29 | CC(C)N1C(=O)NC(Cc2c[nH]c3c(Cl)cccc23)C1=O (stereo unspecified) | < 5.00 | –
30 | O=C1NC(=O)C(Cc2c[nH]c3ccccc23)N1 (stereo unspecified) | < 5.00 | –
31 | CN1C(=O)N[C@@H](Cc2c[nH]c3c(Cl)cccc23)C1=O | 6.64 | –
32 | O=C1NC(=S)NC1Cc1c[nH]c2ccccc12 (stereo unspecified) | < 5.00 | –
33 | CN1CC(Cc2c[nH]c3c(Cl)cccc23)NC1=O (stereo unspecified) | < 5.00 | –
34 | CN1C(=O)C(Cc2c[nH]c3cc(Cl)ccc23)NC1=S (stereo unspecified) | < 5.00 | –
